Measured values as given in ChEMBL document CHEMBL4715843, “NO-releasing STAT3 inhibitors suppress BRAF-mutant melanoma growth” (Eur J Med Chem, 2020).
Activity calls are given as the source filed them.

Columns and labels:
[1] = molecular target: T1, Signal transducer and activator of transcription 3 (Homo sapiens, UniProt P40763); experiment: Inhibition of STAT3 phosphorylation at S727 residues in human MIA PaCa-2 cells at 25 uM after 12 hrs by Western blotting analysis; assay type: cell-based
In short: (§1)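 Cells lysed in M-PER after 12 h drug exposure (overnight per text); 60 µg total protein run on 10% SDS-PAGE, transferred to PVDF, probed overnight at 4 °C with phospho-specific antibodies. Panel lines (U87-MG, MDA-MB-468, MIA PaCa-2, NCI-H157, A549) given 25 µM; A375 given 0, 5, 10, 25 µM. Actin and/or vinculin loading controls.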

[2] = test system: MDA-MB-468; experiment: Antiproliferative activity against human MDA-MB-468 cells measured after 48 hrs by MTS assay; assay type: functional, cell-based
[3] = molecular target: T1, Signal transducer and activator of transcription 3; experiment: Inhibition of STAT3 phosphorylation at S727 residues in human MDA-MB-468 cells at 25 uM after 12 hrs by Western blotting analysis; assay type: cell-based; in short: as §1
[4] = molecular target: T1, Signal transducer and activator of transcription 3; experiment: Inhibition of STAT3 phosphorylation at S727 residues in human A-375 cells at 5 to 10 uM after 12 hrs by Western blotting analysis; assay type: cell-based; settings: dose 5-10 µM; in short: as §1
[5] = test system: 451Lu; experiment: Antiproliferative activity against human 451Lu cells measured after 48 hrs by MTS assay; assay type: functional, cell-based
[6] = molecular target: Proto-oncogene tyrosine-protein kinase Src (Homo sapiens) (UniProt P12931); experiment: Inhibition of SRC phosphorylation in human A549 cells at 25 uM after 12 hrs by Western blotting analysis; assay type: cell-based; in short: as §1
[7] = molecular target: T1, Signal transducer and activator of transcription 3; experiment: Inhibition of STAT3 phosphorylation at Y705 residues in human A549 cells at 25 uM after 12 hrs by Western blotting analysis; assay type: cell-based; in short: as §1
[8] = test system: A-375; experiment: Induction of ROS generation in human A-375 cells incubated for 18 hrs by DCFH-DA dye based flow cytometry; assay type: functional, cell-based; settings: dose 10-25 µM
In short: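 A375 cells (1×10^6) were treated with DMSO, 10 or 25 µM for 18 h in full RPMI, then trypsinized and washed. They were loaded with 10 µM DCFH-DA (final) for 30 min at 37 °C in the dark. DCF fluorescence was read by flow cytometry (488 nm excitation, 535 nm filter).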

[9] = molecular target: T1, Signal transducer and activator of transcription 3; experiment: Inhibition of STAT3 phosphorylation at Y705 residues in human NCI-H157 cells at 25 uM after 12 hrs by Western blotting analysis; assay type: cell-based; in short: as §1
[10] = molecular target: T1, Signal transducer and activator of transcription 3; experiment: Inhibition of STAT3 phosphorylation at S727 residues in human U-87 MG cells at 25 uM after 12 hrs by Western blotting analysis; assay type: cell-based; in short: as §1
[11] = molecular target: T1, Signal transducer and activator of transcription 3; experiment: Inhibition of STAT3 phosphorylation at S727 residues in human NCI-H157 cells at 25 uM after 12 hrs by Western blotting analysis; assay type: cell-based; in short: as §1
[12] = molecular target: Tyrosine-protein kinase JAK2 (Homo sapiens) (UniProt O60674); experiment: Inhibition of JAK2 phosphorylation in human NCI-H157 cells at 25 uM after 12 hrs by Western blotting analysis; assay type: cell-based; in short: as §1
[13] = molecular target: Tyrosine-protein kinase JAK2 (Homo sapiens) (UniProt O60674); experiment: Inhibition of JAK2 phosphorylation in human A549 cells at 25 uM after 12 hrs by Western blotting analysis; assay type: cell-based; in short: as §1
[14] = molecular target: Proto-oncogene tyrosine-protein kinase Src (Homo sapiens) (UniProt P12931); experiment: Inhibition of SRC phosphorylation in human NCI-H157 cells at 25 uM after 12 hrs by Western blotting analysis; assay type: cell-based; in short: as §1
[15] = test system: 451Lu; experiment: Induction of apoptosis in human SB-590885-resistant 451Lu cells assessed as increase in cleaved caspase-7 expression measured after 12 hrs by Western blot analysis; assay type: functional
In short: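 Sensitive and resistant 451 Lu cells were exposed to a dose range for 12 h before lysis. PARP, cleaved PARP and caspase-7 were detected by western blot against a vinculin loading control; repeated twice.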

[16] = test system: CCRF-CEM; experiment: Anticancer activity against human CCRF-CEM cells assessed as cell growth inhibition at 10 uM measured after 48 hrs by SRB assay relative to control; assay type: functional; settings: read-out: GI
In short: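 NCI 60-cell-line screen. Cells in RPMI with 5% FBS were plated at 5,000–40,000 cells/well by doubling time and preincubated 24 h at 37 °C. Compound was added at a single 10 µM for 48 h, then cells were fixed with cold TCA (10% final) and stained with 0.4% SRB. Absorbance at 515 nm gave percent growth versus untreated control and time-zero cells.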

[17] = molecular target: Tyrosine-protein kinase JAK2 (Homo sapiens) (UniProt O60674); experiment: Inhibition of JAK2 phosphorylation in human MDA-MB-468 cells at 25 uM after 12 hrs by Western blotting analysis; assay type: cell-based; in short: as §1
[18] = molecular target: Proto-oncogene tyrosine-protein kinase Src (Homo sapiens) (UniProt P12931); experiment: Inhibition of SRC phosphorylation in human MIA PaCa-2 cells at 25 uM after 12 hrs by Western blotting analysis; assay type: cell-based; in short: as §1
[19] = test system: NCI-H157; experiment: Antiproliferative activity against human NCI-H157 cells measured after 48 hrs by MTS assay; assay type: functional, cell-based
In short: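 Cells were exposed to a dose range of inhibitor for 48 h, and viability was read by MTS assay in triplicate. GI50 was taken as the concentration giving 50% growth inhibition, averaged from three independent experiments. A375 was cultured in RPMI-1640 with Glutamax. A549 and NCI-H157 were kept in RPMI-1640, and MIA PaCa-2 and U87-MG in DMEM.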

[20] = molecular target: Signal transducer and activator of transcription 3 (Mus musculus) (UniProt P42227); experiment: Inhibition of EGF-induced STAT3 phosphorylation in MEF assessed as reduction in STAT3 nuclear translocation preincubated overnight followed by EGF stimulation and measured after 30 mins by DAPI staining based immunofluorescence assay; settings: dose 5-50 µM
In short: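 MEF cells (2000/well) were allowed to adhere for 24 h, then held overnight in serum-free medium with inhibitor doses. They were stimulated with full RPMI containing 100 nM EGF for 30 min, then fixed in 4% paraformaldehyde and permeabilized. Cells were immunostained for STAT3 (Alexa Fluor 488) with DAPI nuclear counterstain and nuclear STAT3 was quantified by imaging; three independent experiments.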

[21] = molecular target: T1, Signal transducer and activator of transcription 3; experiment: Inhibition of STAT3 phosphorylation at Y705 residues in human A-375 cells at 10 to 25 uM after 12 hrs by Western blotting analysis; assay type: cell-based; settings: dose 10-25 µM; in short: as §1

Chain of Proto-oncogene tyrosine-protein kinase Src (Homo sapiens) (P12931 2-536 limits assumed): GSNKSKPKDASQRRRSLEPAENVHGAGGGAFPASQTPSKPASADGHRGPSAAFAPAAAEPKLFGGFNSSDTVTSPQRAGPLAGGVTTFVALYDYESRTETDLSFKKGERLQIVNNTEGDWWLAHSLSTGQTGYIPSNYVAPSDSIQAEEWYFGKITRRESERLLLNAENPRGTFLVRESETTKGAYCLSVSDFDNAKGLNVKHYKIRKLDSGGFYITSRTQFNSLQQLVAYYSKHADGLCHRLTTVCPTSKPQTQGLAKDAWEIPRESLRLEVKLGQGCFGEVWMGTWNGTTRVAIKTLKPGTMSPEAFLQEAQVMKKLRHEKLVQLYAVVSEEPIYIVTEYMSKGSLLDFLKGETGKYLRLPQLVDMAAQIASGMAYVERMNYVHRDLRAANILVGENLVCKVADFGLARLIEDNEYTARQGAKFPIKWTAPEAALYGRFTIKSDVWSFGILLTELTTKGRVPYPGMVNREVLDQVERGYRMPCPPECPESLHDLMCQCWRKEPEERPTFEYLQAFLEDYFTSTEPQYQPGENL
T1 sequence (P40763 whole entry): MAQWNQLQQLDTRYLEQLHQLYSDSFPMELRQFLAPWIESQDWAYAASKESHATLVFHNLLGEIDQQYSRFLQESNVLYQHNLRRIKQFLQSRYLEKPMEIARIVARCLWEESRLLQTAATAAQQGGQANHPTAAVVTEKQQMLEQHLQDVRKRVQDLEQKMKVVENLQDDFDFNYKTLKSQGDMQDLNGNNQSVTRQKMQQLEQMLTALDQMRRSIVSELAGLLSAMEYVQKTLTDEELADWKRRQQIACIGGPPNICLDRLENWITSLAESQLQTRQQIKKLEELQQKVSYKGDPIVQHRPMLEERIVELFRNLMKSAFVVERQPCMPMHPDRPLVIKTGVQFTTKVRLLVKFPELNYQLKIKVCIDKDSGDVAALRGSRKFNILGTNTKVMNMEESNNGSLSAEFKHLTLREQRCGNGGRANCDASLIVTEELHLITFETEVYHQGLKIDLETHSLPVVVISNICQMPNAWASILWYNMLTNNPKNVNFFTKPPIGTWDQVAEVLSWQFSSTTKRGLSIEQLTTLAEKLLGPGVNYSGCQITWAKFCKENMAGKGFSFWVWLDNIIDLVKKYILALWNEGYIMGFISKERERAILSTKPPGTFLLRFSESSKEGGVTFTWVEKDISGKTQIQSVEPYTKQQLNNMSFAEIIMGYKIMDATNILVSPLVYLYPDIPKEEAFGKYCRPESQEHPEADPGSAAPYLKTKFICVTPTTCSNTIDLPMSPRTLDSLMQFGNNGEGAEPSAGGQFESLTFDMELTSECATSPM
Chain of Tyrosine-protein kinase JAK2 (Homo sapiens) (O60674 whole entry): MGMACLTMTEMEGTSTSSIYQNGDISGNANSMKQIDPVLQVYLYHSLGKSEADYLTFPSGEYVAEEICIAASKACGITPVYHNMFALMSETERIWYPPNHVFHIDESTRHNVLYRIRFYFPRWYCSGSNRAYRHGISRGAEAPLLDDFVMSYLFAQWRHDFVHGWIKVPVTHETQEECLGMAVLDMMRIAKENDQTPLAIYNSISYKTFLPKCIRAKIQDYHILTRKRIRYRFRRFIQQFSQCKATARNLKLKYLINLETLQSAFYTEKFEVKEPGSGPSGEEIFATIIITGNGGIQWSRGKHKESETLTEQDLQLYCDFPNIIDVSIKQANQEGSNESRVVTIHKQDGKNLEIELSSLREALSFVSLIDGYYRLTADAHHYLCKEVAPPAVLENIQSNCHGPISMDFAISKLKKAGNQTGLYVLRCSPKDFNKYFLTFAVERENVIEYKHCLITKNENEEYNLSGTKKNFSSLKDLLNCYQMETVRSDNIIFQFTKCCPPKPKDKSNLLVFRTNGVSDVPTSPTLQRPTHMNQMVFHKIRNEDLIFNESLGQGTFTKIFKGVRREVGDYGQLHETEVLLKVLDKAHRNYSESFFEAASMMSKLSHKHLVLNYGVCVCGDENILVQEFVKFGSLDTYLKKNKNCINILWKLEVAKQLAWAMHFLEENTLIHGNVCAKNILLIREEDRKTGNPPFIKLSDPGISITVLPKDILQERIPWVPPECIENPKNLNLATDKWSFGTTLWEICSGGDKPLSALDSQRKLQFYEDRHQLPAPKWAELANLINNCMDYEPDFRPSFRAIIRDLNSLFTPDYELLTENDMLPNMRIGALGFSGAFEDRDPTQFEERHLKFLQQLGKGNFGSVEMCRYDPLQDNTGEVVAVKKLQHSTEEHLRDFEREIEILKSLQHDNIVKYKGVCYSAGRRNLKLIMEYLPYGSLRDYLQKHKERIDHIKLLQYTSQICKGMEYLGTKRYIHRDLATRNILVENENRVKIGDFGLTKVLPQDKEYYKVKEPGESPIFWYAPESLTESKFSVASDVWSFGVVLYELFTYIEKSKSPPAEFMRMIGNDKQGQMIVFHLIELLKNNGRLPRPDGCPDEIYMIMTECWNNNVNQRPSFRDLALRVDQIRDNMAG
Chain of Signal transducer and activator of transcription 3 (Mus musculus) (P42227 whole entry): as the sequence (P40763 whole entry) above, with E760D counted along it

C=CCn1c(SCC(=O)Nc2ccc(/C(C)=N\O)cc2)nnc1-c1cc(-c2ccccc2)nc2ccccc12
inactive: inhibition [6] | inhibition [12] | inhibition [13] | inhibition [14] | inhibition [17] | inhibition [18]
active: inhibition [1] | Activity [2] | inhibition [3] | inhibition [4] | Activity [5] | inhibition [7] | Activity [8] Dose-dependent effect | inhibition [9] | inhibition [10] | inhibition [11] | Activity [15] Dose-dependent effect | Activity [19]
76%: inhibition of growth at 10 µM [16]

C=CCn1c(SCC(=O)Nc2ccc(/C(C)=N\O)cc2)nnc1-c1cc(-c2ccc(Cl)cc2)nc2ccccc12
active: inhibition [20] Dose-dependent effect | inhibition [21]
